The results in this text go back to ChEMBL document CHEMBL2177098, “Synthesis and evaluation of novel ¹⁸F labeled 2-pyridinylbenzoxazole and 2-pyridinylbenzothiazole derivatives as ligands for positron emission tomography (PET) imaging of β-amyloid plaques” (J Med Chem, 2012).

Active and inactive are the calls of the source. The calls are words filed in the database; no cut-off is given here.

The nature of data set [1]: Displacement of [125I]-IMPY from amyloid beta (1 to 42) fibrils after 2 hrs by gamma-counting analysis. Put shortly:
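Competition binding with aggregated Aβ1-42 fibrils and [125I]IMPY (60000−100000 cpm/100 μL) in 0.05% BSA (1 mL total); inhibitors 10⁻⁴−10^−8.5 M in ethanol. Incubated 37 °C for 2 h, then GF/B vacuum filtration with PBS (0.02 M, pH 7.4) washes and γ counting. Three repeats; IC50 converted to Ki by Cheng−Prusoff.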

The subject of a further data set is Brain. Put plainly: Ratio of drug uptake in brain at 2 mins to drug uptake in brain at 60 mins in iv dosed ICR mouse. Format: ADME, organism-based. Particulars: in vivo.
Data set [2] deals with Amyloid-beta precursor protein (Homo sapiens) (UniProt P05067). Put plainly: Binding affinity to amyloid beta plaques in Alzheimer patient brain at 370 KBq/100 ul after 1 hr by autoradiographic analysis. Particulars: tested as the 18F-labelled form.
The species named for data set [3] is Mus musculus. Put plainly: Binding affinity to amyloid beta plaques in transgenic C57BL6 mouse cortex expressing APP Swedish mutant/PSEN1 at 370 KBq/100 ul after 1 hr by autoradiographic analysis. Particulars: tested as the 18F-labelled form. In a few lines: (§1)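 Paraffin brain sections from 12-month-old Tg mice (C57BL6, APPswe/PSEN1) and age-matched controls, deparaffinized through xylene and graded ethanol, then PBS (0.2 M, pH 7.4) 30 min. Incubated with 18F tracer (370 KBq per 100 μL) 1 h at room temperature, washed in 40% EtOH, rinsed in water, then phosphor plate exposure 2 h. The same sections were afterwards stained with 0.125% thioflavin S in 10% EtOH for 3 min and washed in 40% EtOH.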

The species named for data set [4] is Mus musculus. Description: Binding affinity to amyloid beta plaques in transgenic C57BL6 mouse hippocampus expressing APP Swedish mutant/PSEN1 at 370 KBq/100 ul after 1 hr by autoradiographic analysis. The settings on record: tested as the 18F-labelled form. It counts as tissue-based. Put shortly: as §1
Data set [5] is filed under the species Mus musculus. Put plainly: Binding affinity to amyloid beta plaques in transgenic C57BL6 mouse cortex expressing APP Swedish mutant/PSEN1 at 370 KBq/100 ul after 1 hr by thioflavinS-staining method. Particulars: tested as the 18F-labelled form. In a few lines:
as §1

The species named for data set [6] is Mus musculus. Description: Binding affinity to amyloid beta plaques in transgenic C57BL6 mouse hippocampus expressing APP Swedish mutant/PSEN1 at 370 KBq/100 ul after 1 hr by thioflavinS-staining method. Format: tissue-based. The settings on record: tested as the 18F-labelled form. Put shortly: as §1
For data set [7], the system named is Mus musculus. Put plainly: Binding affinity to amyloid beta plaques in transgenic C57BL6 mouse cortex expressing APP Swedish mutant/PSEN1 at 19.2 MBq, iv after 30 mins by thioflavinS-staining method. Format: functional, organism-based. The settings on record: 19.2 M, tested as the 18F-labelled form.
Data set [8] concerns Mus musculus. Description: Binding affinity to amyloid beta plaques in transgenic C57BL6 mouse cortex expressing APP Swedish mutant/PSEN1 at 19.2 MBq, iv after 30 mins by autoradiographic analysis. It counts as functional, organism-based. Particulars: 19.2 M, tested as the 18F-labelled form. In a few lines: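 Ex vivo: Tg mouse (C57BL6, APPswe/PSEN1) given 19.2 MBq tracer in saline via tail vein; decapitated 30 min later. Brain frozen in liquid nitrogen, 20 μm sections cut and exposed to a phosphor plate for 5 h.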

Amyloid-beta precursor protein (Homo sapiens), sequence (P05067 whole entry): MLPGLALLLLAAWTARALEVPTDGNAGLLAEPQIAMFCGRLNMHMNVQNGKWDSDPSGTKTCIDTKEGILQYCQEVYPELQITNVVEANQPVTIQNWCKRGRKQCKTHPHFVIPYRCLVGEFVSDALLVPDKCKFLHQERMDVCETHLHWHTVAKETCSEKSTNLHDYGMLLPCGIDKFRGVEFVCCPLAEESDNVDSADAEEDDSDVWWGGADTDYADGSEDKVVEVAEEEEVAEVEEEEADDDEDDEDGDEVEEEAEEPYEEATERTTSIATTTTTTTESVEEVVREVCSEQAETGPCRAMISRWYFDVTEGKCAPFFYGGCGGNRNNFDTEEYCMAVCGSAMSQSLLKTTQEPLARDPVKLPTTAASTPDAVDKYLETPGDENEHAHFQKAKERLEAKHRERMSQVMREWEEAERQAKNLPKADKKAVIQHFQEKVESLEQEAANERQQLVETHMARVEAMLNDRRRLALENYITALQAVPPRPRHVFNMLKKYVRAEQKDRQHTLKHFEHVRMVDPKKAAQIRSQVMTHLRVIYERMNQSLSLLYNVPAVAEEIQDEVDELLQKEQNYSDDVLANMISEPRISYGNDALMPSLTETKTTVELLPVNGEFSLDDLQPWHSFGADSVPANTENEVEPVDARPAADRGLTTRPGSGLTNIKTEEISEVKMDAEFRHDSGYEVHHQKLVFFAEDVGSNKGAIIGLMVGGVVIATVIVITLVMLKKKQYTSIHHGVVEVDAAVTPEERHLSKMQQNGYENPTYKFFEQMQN

With `CNc1ccc(/C=C/c2ccc(OCCOCCOCC[18F])cc2)cc1` [FLORBETABEN F18], the Ki in data set [1] turned out to be 6.7 nM. In addition, in the data set with Brain, the Ratio turned out to be 3.13.
Turning to `CNc1ccc(-c2nc3cc(OCCF)ccc3o2)cn1`, the outcome (in [2]; in the data set filed under Mus musculus [3]; in the data set filed under Mus musculus [4]; in the data set listed under Mus musculus [5]; in the data set filed under Mus musculus [6]; with Mus musculus [7]) was Active. For the same compound, in the data set with Mus musculus [8], the outcome was Active. The same compound gave a Ki in [1] of 8 nM.
